Source: ChEMBL document CHEMBL4706674 (Bioorg Med Chem Lett, 2021)

Tests used:
[1] = test system: Human immunodeficiency virus 1; test: Antiviral activity against wild type HIV-1 NL4-3 infected in MT-2 cells assessed as inhibition of viral replication in presence of 40% human serum and 27 mg/ml human serum albumin by luciferase reporter gene based multicycle replication assay; format: functional, organism-based; conditions: Human immunodeficiency virus 1, NL4-3, MT2
[2] = Metabolic stability in human liver microsomes assessed as half life; format: ADME, Microsome; conditions: time 2 min
[3] = Volume of distribution at steady state in rat at 1 mg/kg, iv; format: ADME, organism-based; conditions: in vivo, read-out: Vdss
[4] = AUC (0 to 24) in rat at 5 mg/kg, po measured after 24 hrs; format: ADME, organism-based; design: route oral, time 24 hrs, dose 5 mg/kg; conditions: in vivo
In short: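 Rats dosed orally at 5 mg/kg (IV arm 1 mg/kg). Vehicle was PEG 300/ethanol/Tween 80 (89:10:1 v/v) or PEG 300/ethanol/0.1 N NaOH/Tween 80 (84.5:10:5:0.5 v/v). Values are the mean of 3 rats unless noted (some n = 2), from a full 24 h PK run; AUC_total also drew on a 6 h PK screen.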

[5] = Clearance in rat at 1 mg/kg, iv measured after 24 hrs; format: ADME, organism-based; conditions: in vivo
In short: (§1)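 Rats dosed 5 mg/kg PO and 1 mg/kg IV; each value is the mean of 3 rats unless otherwise noted (some n = 2). Vehicle PEG 300/ethanol/Tween 80 (89:10:1 v/v), or PEG 300/ethanol/0.1 N NaOH/Tween 80 (84.5:10:5:0.5 v/v). F, tmax, Cmax and CL come from a full 24 h PK screen. AUCtotal is derived from the full 24 h run plus a 6 h PK screen.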

[6] = Tmax in rat at 5 mg/kg, po measured after 24 hrs; format: ADME, organism-based; conditions: in vivo; in short: as §1
[7] = Metabolic stability in rat liver microsomes assessed as half life; format: ADME, Microsome; conditions: time 2 min
[8] = test system: Human immunodeficiency virus 1; test: Antiviral activity against wild type HIV-1 NL4-3 infected in MT-2 cells assessed as inhibition of viral replication in presence of 10% of fetal bovine serum by luciferase reporter gene based multicycle replication assay; format: functional, organism-based; conditions: Human immunodeficiency virus 1, NL4-3, MT2
[9] = Cytotoxicity against human MT2 cells; format: cell-based
[10] = test system: Human immunodeficiency virus 1; test: Antiviral activity against wild type HIV-1 NL4-3 harbouring Gag AV370 mutant infected in MT-2 cells assessed as inhibition of viral replication in presence of 10% of fetal bovine serum by luciferase reporter gene based multicycle replication assay; format: functional, organism-based; conditions: Human immunodeficiency virus 1, NL4-3, MT2
In short: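 Multiple-cycle replication assay in MT-2 cells using NL4-3-derived virus carrying a Renilla luciferase reporter (NLRepRlucP373S) as the growth marker. V370A and ΔV370 viruses are identical to WT except for that single substitution or deletion at position 370.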

[11] = test system: Human immunodeficiency virus 1; test: Antiviral activity against wild type HIV-1 NL4-3 harbouring Gag V370A mutant infected in MT-2 cells assessed as inhibition of viral replication in presence of 10% of fetal bovine serum by luciferase reporter gene based multicycle replication assay; format: functional, organism-based; conditions: Human immunodeficiency virus 1, NL4-3, MT2
[12] = test system: Human immunodeficiency virus 1; test: Antiviral activity against wild type HIV-1 NL4-3 harbouring Gag AV370/T371A mutant infected in MT-2 cells assessed as inhibition of viral replication in presence of 10% of fetal bovine serum by luciferase reporter gene based multicycle replication assay; format: functional, organism-based; conditions: Human immunodeficiency virus 1, NL4-3, MT2
[13] = test system: Human immunodeficiency virus 1; test: Antiviral activity against wild type HIV-1 NL4-3 harbouring Gag A364V mutant infected in MT-2 cells assessed as inhibition of viral replication in presence of 10% of fetal bovine serum by luciferase reporter gene based multicycle replication assay; format: functional, organism-based; conditions: Human immunodeficiency virus 1, NL4-3, MT2
[14] = test system: Human immunodeficiency virus 1; test: Antiviral activity against wild type HIV-1 NL4-3 harbouring Gag […]/V370A mutant infected in MT-2 cells assessed as inhibition of viral replication in presence of 10% of fetal bovine serum by luciferase reporter gene based multicycle replication assay; format: functional, organism-based; conditions: Human immunodeficiency virus 1, NL4-3, MT2
[15] = AUCtotal in rat at 5 mg/kg, po measured after 24 hrs; format: ADME, organism-based; design: route oral, dose 5 mg/kg, time 24 hrs; conditions: in vivo; in short: as §1
[16] = Cmax in rat at 5 mg/kg, po measured after 24 hrs; format: ADME, organism-based; design: route oral, dose 5 mg/kg, time 24 hrs; conditions: in vivo; in short: as §1
[17] = Oral bioavailability in rat measured at 5 mg/kg up to 24 hrs; format: ADME, organism-based; conditions: in vivo; in short: as §1
[18] = AUC in rat at 5 mg/kg, po; conditions: in vivo

Row | Structure (SMILES) | EC50 [1] [nM] | EC50 [8] [nM] | CC50 [9] [nM] | EC50 [10] [nM] | EC50 [11] [nM] | EC50 [14] [nM] | further results
1 | C=C(C)[C@@H]1CC[C@]2(C(=O)O)CC[C@]3(C)[C@H](CC[C@@H]4[C@@]5(C)CC=C(c6ccc(C(=O)O)cc6)C(C)(C)[C@@H]5CC[C@]43C)[C@@H]12 | 316 |  |  |  |  |  | half-life [2]: > 2 h; Vd [3]: 0.1 L/kg; AUC at 24 h [4]: 5.7 µM·h; clearance [5]: 1 mL/min/kg; Tmax [6]: 4 h; half-life [7]: > 2 h
2 | C=C(C)[C@@H]1CC[C@]2(NCCN3CCC(S(C)(=O)=O)CC3)CC[C@]3(C)[C@H](CC[C@@H]4[C@@]5(C)CC=C(c6ccc(C(=O)O)cc6)C(C)(C)[C@@H]5CC[C@]43C)[C@@H]12 |  | 1.9 |  |  |  |  | 
3 | C=C(C)[C@@H]1CC[C@]2(NCCN3CCS(=O)(=O)CC3)CC[C@]3(C)[C@H](CC[C@@H]4[C@@]5(C)CC=C(C6=CC[C@H](C(=O)O)CC6)C(C)(C)[C@@H]5CC[C@]43C)[C@@H]12 | 5 | 1.3 | 4100 | 4.1 | 2 |  | 
4 | C=C(C)[C@@H]1CC[C@]2(CO)CC[C@]3(C)[C@H](CC[C@@H]4[C@@]5(C)CC=C(C#CC(=O)O)C(C)(C)[C@@H]5CC[C@]43C)[C@@H]12 |  | 252 | > 10000 | > 3000 | > 3000 |  | 
5 | C=C(C)[C@@H]1CC[C@]2(NCCN3CCS(=O)(=O)CC3)CC[C@]3(C)[C@H](CC[C@@H]4[C@@]5(C)CC=C(C6=CC7(C6)CC(C(=O)O)(C(=O)O)C7)C(C)(C)[C@@H]5CC[C@]43C)[C@@H]12 |  | 13 | > 30000 | 61.1 | 28.8 |  | 
6 | C=C(C)[C@@H]1CC[C@]2(NCCN3CCS(=O)(=O)CC3)CC[C@]3(C)[C@H](CC[C@@H]4[C@@]5(C)CC=C(CCCC(C(=O)O)C(=O)O)C(C)(C)[C@@H]5CC[C@]43C)[C@@H]12 |  | 306 | > 30000 |  |  |  | EC50 [12]: 555 nM
7 | C=C(C)[C@@H]1CC[C@]2(NCCN3CCS(=O)(=O)CC3)CC[C@]3(C)[C@H](CC[C@@H]4[C@@]5(C)CC=C(CCCCC(=O)O)C(C)(C)[C@@H]5CC[C@]43C)[C@@H]12 |  | 2.3 | 10200 |  |  |  | EC50 [12]: 118 nM
8 | C=C(C)[C@@H]1CC[C@]2(NCCN3CCS(=O)(=O)CC3)CC[C@]3(C)[C@H](CC[C@@H]4[C@@]5(C)CC=C(CCC(C)(C)CC(=O)O)C(C)(C)[C@@H]5CC[C@]43C)[C@@H]12 | 6.8 | 1.3 | 12300 | 2.3 |  | 1.6 | EC50 [13]: 1290 nM
9 | C=C(C)[C@@H]1CC[C@]2(NCCN3CCS(=O)(=O)CC3)CC[C@]3(C)[C@H](CC[C@@H]4[C@@]5(C)CC=C(CCCC(C)(C)C(=O)O)C(C)(C)[C@@H]5CC[C@]43C)[C@@H]12 |  | 5.3 | 8200 |  |  |  | EC50 [12]: 29.7 nM
10 | C=C(C)[C@@H]1CC[C@]2(NCCN3CCS(=O)(=O)CC3)CC[C@]3(C)[C@H](CC[C@@H]4[C@@]5(C)CC=C(C6=CC7(C6)CC(C(=O)O)C7)C(C)(C)[C@@H]5CC[C@]43C)[C@@H]12 (some centres undefined) | 7 | 1.5 | 11900 | 5.9 | 1.6 | 49 | AUC [15]: 13.5 µM·h; Cmax [16]: 900 nM; EC50 [13]: 980 nM; half-life [2]: 1.15 h; Vd [3]: 1.4 L/kg; clearance [5]: 2.9 mL/min/kg; Tmax [6]: 6.3 h; bioavailability [17]: 32%; half-life [7]: > 2 h
11 | C=C(C)[C@@H]1CC[C@]2(C(=O)O)CC[C@]3(C)[C@H](CC[C@@H]4[C@@]5(C)CC=C(C6=CC7(C6)CC(C(=O)O)(C(=O)O)C7)C(C)(C)[C@@H]5CC[C@]43C)[C@@H]12 |  | 28.3 | 18600 | 437 | 85.4 |  | 
12 | C=C(C)[C@@H]1CC[C@]2(NCCN3CCS(=O)(=O)CC3)CC[C@]3(C)[C@H](CC[C@@H]4[C@@]5(C)CC=C(CC6CCC(C(=O)O)CC6)C(C)(C)[C@@H]5CC[C@]43C)[C@@H]12 (some centres undefined) |  | 3 | 13500 |  |  | 12.4 | EC50 [13]: 1850 nM; EC50 [12]: 5.6 nM
13 | C=C(C)[C@@H]1CC[C@]2(NCCN3CCS(=O)(=O)CC3)CC[C@]3(C)[C@H](CC[C@@H]4[C@@]5(C)C=CC(=C6CC7(C6)CC(C(=O)O)(C(=O)O)C7)C(C)(C)[C@@H]5CC[C@]43C)[C@@H]12 |  | 26.7 | > 10000 | 60.8 | 53.1 |  | 
14 | C=C(C)[C@@H]1CC[C@]2(NCCN3CCS(=O)(=O)CC3)CC[C@]3(C)[C@H](CC[C@@H]4[C@@]5(C)CC=C(C6=CCC(C(=O)O)CC6)C(C)(C)[C@@H]5CC[C@]43C)[C@@H]12 (some centres undefined) | 8.9 | 0.6 | 9600 | 2.1 | 0.8 |  | 
15 | C=C(C)[C@@H]1CC[C@]2(NCCN3CCC(S(C)(=O)=O)CC3)CC[C@]3(C)[C@H](CC[C@@H]4[C@@]5(C)CC=C(C6=CC[C@@H](C(=O)O)CC6)C(C)(C)[C@@H]5CC[C@]43C)[C@@H]12 | 5 | 2.7 | 9000 | 2.7 |  | 14.7 | EC50 [13]: 1800 nM
16 | C=C(C)[C@@H]1CC[C@]2(NCCN3CCS(=O)(=O)CC3)CC[C@]3(C)[C@H](CC[C@@H]4[C@@]5(C)CC=C(C6=CC[C@@H](C(=O)O)CC6)C(C)(C)[C@@H]5CC[C@]43C)[C@@H]12 | 5.7 | 0.9 | 12200 | 3.1 | 1.3 |  | AUC [15]: 15.8 µM·h; Cmax [16]: 1100 nM; half-life [2]: 0.967 h; Vd [3]: 2.3 L/kg; clearance [5]: 4.3 mL/min/kg; Tmax [6]: 2.7 h; bioavailability [17]: 58%; half-life [7]: > 2 h
17 | C=C(C)[C@@H]1CC[C@]2(NCCN3CCC(S(C)(=O)=O)CC3)CC[C@]3(C)[C@H](CC[C@@H]4[C@@]5(C)CC=C(C6=CC[C@H](C(=O)O)CC6)C(C)(C)[C@@H]5CC[C@]43C)[C@@H]12 | 6.6 | 1.4 | 9100 | 4.2 |  | 9.6 | EC50 [13]: 878 nM
18 | C=C(C)[C@@H]1CC[C@]2(NCCN3CCS(=O)(=O)CC3)CC[C@]3(C)[C@H](CC[C@@H]4[C@@]5(C)CC=C(C6=CCC(C(=O)O)(C(=O)O)CC6)C(C)(C)[C@@H]5CC[C@]43C)[C@@H]12 |  | 99 | 13200 | 40.1 | 39.2 | 113 | 
19 | C=C(C)[C@@H]1CC[C@]2(C(=O)O)CC[C@]3(C)[C@H](CC[C@@H]4[C@@]5(C)CC[C@H](OC(=O)CC(C)(C)C(=O)O)C(C)(C)[C@@H]5CC[C@]43C)[C@@H]12 [BEVIRIMAT] |  |  |  |  |  |  | half-life [2]: > 2 h; Tmax [6]: 1.8 h; F ([17]; 5 mg/kg, 24 h): 54%; half-life [7]: 0.492 h
20 | C=C(C)[C@@H]1CC[C@]2(NCCN3CCS(=O)(=O)CC3)CC[C@]3(C)[C@H](CC[C@@H]4[C@@]5(C)CC=C(c6ccc(C(=O)O)cc6)C(C)(C)[C@@H]5CC[C@]43C)[C@@H]12 [BMS-955176] | 11.5 |  |  | 13 | 2.7 | 148 | AUC [15]: 14.2 µM·h; Cmax [16]: 1200 nM; half-life [2]: > 2 h; Tmax [6]: 6 h; EC50 [12]: 23 nM; AUC [18]: 4.1 µM·h; half-life [7]: > 2 h
